The subject of series [1] is HUVEC. The experiment in a line: Cytotoxicity against HUVEC at 1 ug/ml after 24 hrs by MTT assay. It is filed as cell-based. The note with it: human. Put shortly:
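HUVECs (1.0 × 10^4/well) in EBM2 with 0.5% FBS, settled overnight at 37 °C, 5% CO2; compound at 1 μg/mL for 24 h. MTT added for 4 h at 37 °C, formazan dissolved in DMSO, absorbance read at 595 nm.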
(Tetrazolium dyes change colour on reduction, which living cells bring about.)

For series [2], the system named is HUVEC. In words: Antiangiogenic activity in HUVEC assessed as decrease in VEGF-induced extremities at 1 ug/ml after 3 days. It is filed as functional, cell-based. The note with it: Homo sapiens. Put shortly:
(§1)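 HUVECs seeded on Cytodex 3 beads (400 cells/bead, 4 h at 37 °C with shaking, then 24 h), embedded in fibrin gel (fibrinogen 2.5 mg/mL, aprotinin 0.15 U/mL, thrombin) with VEGF; EGM-2 with VEGF 5 ng/mL, NHDF overlaid. Compound added after 1 h, medium renewed at 24 h then every 48 h. Imaged at 4× day 4; sprout network quantified by Angiogenesis Analyzer; ≥18 spheres, mean ± SEM, one-way ANOVA/Dunnett.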

The test system of series [3] is HUVEC. The experiment in a line: Antiangiogenic activity in HUVEC assessed as decrease in VEGF-induced number of total capillary length at 1 ug/ml after 3 days. The note with it: Homo sapiens. The series is classed as functional, cell-based. Put shortly: as §1
A short description of series [4]: Inhibition of TNFalpha-stimulated NF-kappaB (unknown origin) expressed in HEK293 cells incubated for 30 mins followed by TNFalpha stimulation for 4 hrs by luciferase reporter gene based luminescence assay. The series is classed as cell-based. The note with it: Homo sapiens. Background: A reporter such as luciferase makes a cellular process visible.
Series [5] deals with HUVEC. The experiment in a line: Antiangiogenic activity in HUVEC assessed as decrease in VEGF-induced anchorage junctions at 1 ug/ml after 3 days. The series is classed as functional, cell-based. To be noted: Homo sapiens. Summed up:
as §1

Series [6] relates to HUVEC. In words: Antiangiogenic activity in HUVEC assessed as decrease in VEGF-induced segments at 1 ug/ml after 3 days. The note with it: Homo sapiens. The series is classed as functional, cell-based. Put shortly: as §1

The source made the active and inactive calls. The rule behind the calls is not given here.

For ten molecules, Activity and IC50 results are on record in ChEMBL document CHEMBL4196133, “NF-κB and Angiogenesis Inhibitors from the Aerial Parts of Chresta martii” (J Nat Prod, 2018).

Usually IC50 stands for the concentration that gives 50% inhibition. High values mean weaker potency in that assay, low ones greater potency in that assay.

For `COc1ccc(-c2cc(=O)c3c(O)cc(O)cc3o2)cc1OC`, the Activity entry in the series on HUVEC [1] was “Non-Toxic”.
On to `C[C@@]12/C=C3\OC(=O)C(CO)=C3[C@@H](O)C[C@@](C)(O)[C@@](O)(CC1)O2`, for which the outcome in the series on HUVEC [2], with HUVEC [3], in the series with HUVEC [5] and in the series with HUVEC [6] was Active. Also, in series [4], the IC50 was found to be 2200 nM. For the same molecule, in the series with HUVEC [1], the Activity result was “Non-Toxic”.
Regarding `CCC(=O)O[C@H]1C[C@@](C)(OC(C)=O)C(=O)CC[C@@]2(C)O[C@H]2[C@H]2OC(=O)C(COC(C)=O)=C12`, in series [4], the IC50 was 5100 nM. For the same molecule, in the series on HUVEC [1], the Activity result is “Non-Toxic”.
Consider `CC(=O)OCC1=C2[C@@H](OC(C)=O)C[C@@](C)(OC(C)=O)[C@@]3(O)CC[C@@](C)(O)[C@H](OC(C)=O)[C@@]23OC1=O`, for which the IC50 in series [4] stood at 13600 nM.
On to `CC(=O)OCC1=C2[C@@H](O)C[C@@](C)(OC(C)=O)C(=O)CC[C@@]3(C)O[C@H]3[C@H]2OC1=O`, for which the IC50 in series [4] was determined as 7800 nM. For the same molecule, the Activity result with HUVEC [1] is “Non-Toxic”.
With `CC(=O)OCC1=C2[C@@H](OC(C)=O)C[C@@](C)(OC(C)=O)C(=O)CC[C@@]3(C)O[C@H]3[C@H]2OC1=O`, the result in the series with HUVEC [2], in the series with HUVEC [3], with HUVEC [5] and in the series with HUVEC [6] was Active. In series [4], 6500 nM corresponded to half-maximal inhibition (IC50). In addition, the Activity entry in the series on HUVEC [1] is listed as “Non-Toxic”.
As for `CC(=O)OCC1=C2/C(=C/[C@]3(C)CC[C@@](O)(O3)[C@](C)(O)C[C@@H]2O)OC1=O`, the outcome in the series on HUVEC [2], in the series with HUVEC [3], in the series with HUVEC [5] and with HUVEC [6] was Active. This molecule registered an IC50 in series [4] of 700 nM. Further, the Activity entry in the series on HUVEC [1] is recorded as “Non-Toxic”.
`CC(=O)OCC1=C2/C(=C/[C@]3(C)CC[C@@](O)(O3)[C@@](C)(O)C[C@H]2OC(C)=O)OC1=O`: the outcome with HUVEC [2], with HUVEC [3], in the series on HUVEC [5] and in the series with HUVEC [6] was Active. Also, it took 1800 nM to reach half-maximal inhibition in series [4] (IC50). Besides, the Activity result in the series on HUVEC [1] is “Non-Toxic”.
Regarding `C=C1C(=O)O[C@H]2[C@@H]1CC/C(C)=C\CC[C@@]1(C)O[C@@H]21`, in series [4], the IC50 is 700 nM. This lies in the sub-micromolar range.
On to `CC(=O)O[C@@H]1C[C@@](C)(OC(C)=O)C(=O)CC[C@@]2(C)O[C@@H]2C2OC(=O)C(CO)=C21` (some centres not stated), for which the outcome in the series with HUVEC [2], in the series with HUVEC [3], with HUVEC [5] and in the series on HUVEC [6] was Active. Further, in series [4], the IC50 was determined as 2400 nM. In addition, the Activity result in the series on HUVEC [1] is on record as “Non-Toxic”.
